As a reminder, the inhibition is how much of the control response was suppressed. Broadly, the half-life is the time needed for the level to fall by half in the phase considered.

Activity calls are given as the source filed them.

The results in this text go back to ChEMBL document CHEMBL2157887, “Adamantyl carboxamides and acetamides as potent human 11β-hydroxysteroid dehydrogenase type 1 inhibitors” (Bioorg Med Chem, 2012).

Data set [1] deals with T1, 11-beta-hydroxysteroid dehydrogenase type 2 (Homo sapiens) (UniProt P80365).
T1 sequence (whole entry): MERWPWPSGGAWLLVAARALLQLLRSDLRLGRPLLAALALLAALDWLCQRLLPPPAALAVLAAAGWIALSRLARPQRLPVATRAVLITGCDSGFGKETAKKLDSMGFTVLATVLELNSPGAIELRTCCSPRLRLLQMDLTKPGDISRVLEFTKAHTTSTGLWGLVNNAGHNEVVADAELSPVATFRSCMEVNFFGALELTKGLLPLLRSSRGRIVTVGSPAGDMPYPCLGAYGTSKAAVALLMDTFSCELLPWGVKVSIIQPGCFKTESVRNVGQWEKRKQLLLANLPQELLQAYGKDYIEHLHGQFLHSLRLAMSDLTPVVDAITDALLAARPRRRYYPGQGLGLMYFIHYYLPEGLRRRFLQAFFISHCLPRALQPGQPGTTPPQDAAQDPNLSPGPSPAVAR
Kind of data set: Inhibition of human 11beta-HSD2 expressed in CHO cells assessed as conversion of [3H]cortisol to [3H]cortisone at 10 uM after 2 hrs.

For data set [2], the target named is T2, 17-beta-hydroxysteroid dehydrogenase type 1 (Homo sapiens) (UniProt P14061).
T2 sequence (whole entry): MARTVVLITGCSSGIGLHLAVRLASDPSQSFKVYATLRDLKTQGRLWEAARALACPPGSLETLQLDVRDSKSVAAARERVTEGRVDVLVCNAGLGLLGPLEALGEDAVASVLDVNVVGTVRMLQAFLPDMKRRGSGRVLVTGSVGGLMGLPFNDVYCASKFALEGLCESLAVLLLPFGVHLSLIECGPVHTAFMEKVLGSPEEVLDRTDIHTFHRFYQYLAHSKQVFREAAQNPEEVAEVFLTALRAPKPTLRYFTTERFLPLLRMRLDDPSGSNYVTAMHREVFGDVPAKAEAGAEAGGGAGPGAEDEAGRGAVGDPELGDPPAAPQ
Kind of data set: Inhibition of human 17beta-HSD1 in human T47D cells assessed as conversion of [3H]E1 to [3H]E2 at 10 uM after 30 mins. The data set is classed as cell-based.

The target in data set [3] is 11-beta-hydroxysteroid dehydrogenase 1 (Homo sapiens) (UniProt P28845). Kind of data set: Inhibition of human 11beta-HSD1 expressed in HEK293 cells assessed as conversion of [3H]cortisone to [3H]cortisol at 1 uM after 2 hrs by scintillation counting. In kind it is cell-based. In outline: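 HSD11B1-stably transfected HEK-293 cells grown to 80% confluence, then given serum-free medium with 22 nM ³H-cortisone and compound in 1% DMSO, 37 °C, 2 h. Medium sampled into anti-cortisol antibody/SPA bead mix, shaken to equilibrium, scintillation counted. Percent inhibition against high controls (no compound) and low controls (no cells).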

Data set [4] in a line: Half life in human liver microsomes by HPLC analysis in presence of NADPH. The data set is classed as ADME, Microsome. Summed up: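 Parent compound incubated with human liver microsomes plus NADPH cofactor at 37 °C for 40 min; remaining parent quantified by HPLC to derive T1/2.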
For orientation: Liver microsomes are vesicles of endoplasmic reticulum, rich in cytochrome P450 enzymes.

Sequence of 11-beta-hydroxysteroid dehydrogenase 1 (Homo sapiens) (P28845 whole entry, looked up): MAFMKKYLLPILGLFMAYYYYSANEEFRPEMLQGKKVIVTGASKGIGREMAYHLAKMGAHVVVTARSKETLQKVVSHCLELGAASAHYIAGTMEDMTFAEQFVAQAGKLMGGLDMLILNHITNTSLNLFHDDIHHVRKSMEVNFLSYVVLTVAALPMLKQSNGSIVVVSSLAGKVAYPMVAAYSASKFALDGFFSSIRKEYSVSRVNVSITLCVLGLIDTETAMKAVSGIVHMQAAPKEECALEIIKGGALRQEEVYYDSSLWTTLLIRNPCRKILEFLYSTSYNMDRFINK

Regarding `CC(=O)Nc1cccc(CN(C)C(=O)C23CC4CC(CC(C4)C2)C3)c1`, the inhibition result in data set [1] and in data set [2] was “inactive” each time.
On to `O=C(NCCc1ccccn1)C12CC3CC(CC(C3)C1)C2`, for which the inhibition result in data set [1] and in data set [2] was “inactive” each time.
In the case of `Cc1ccc(C2(C(=O)N(C)Cc3cccs3)CC2)cc1`, the inhibition entry in data set [1] and in data set [2] was “inactive” in each case.
With `Cc1cccc(CN(C)C(=O)C23CC4CC(CC(C4)C2)C3)c1`, the inhibition result in data set [1] and in data set [2] was “inactive” in each case.
Take `CN(Cc1cccs1)C(=O)CC12CC3CC(CC(C3)C1)C2`: the inhibition result in data set [1] and in data set [2] was “inactive” in each case.
For the molecule `CN(Cc1sccc1N)C(=O)C12CC3CC(CC(C3)C1)C2`, the inhibition entry in data set [1] and in data set [2] was “inactive” each time.
In the case of `CN(Cc1cccc(N)c1)C(=O)C12CC3CC(CC(C3)C1)C2`, the inhibition entry in data set [1] and in data set [2] was “inactive” each time.
Regarding `CN(Cc1cccnc1)C(=O)C12CC3CC(CC(C3)C1)C2`, the inhibition entry in data set [1] and in data set [2] was “inactive” throughout.
On to `Cc1csc(CNC(=O)C23CC4CC(CC(C4)C2)C3)c1`, for which the inhibition entry in data set [1] and in data set [2] was “inactive” throughout.
As to `CN(Cc1ccccn1)C(=O)CC12CC3CC(CC(C3)C1)C2`, the inhibition entry in data set [1] and in data set [2] was “inactive” in each case. In addition, the inhibition in data set [3] is 26%.
As to `Cc1csc(CN(C)C(=O)C23CC4CC(CC(C4)C2)C3)c1`, the inhibition result in data set [1] and in data set [2] was “inactive” throughout.
For `CN(CCc1ccccn1)C(=O)C12CC3CC(CC(C3)C1)C2`, the inhibition entry in data set [1] and in data set [2] was “inactive” in each case.
As to `O=C(NCCc1cccnc1)C12CC3CC(CC(C3)C1)C2`, the inhibition result in data set [1] and in data set [2] was “inactive” in each case.
For `CN(Cc1cccs1)C(=O)C12CC3CC(CC(C3)C1)C2`, the inhibition result in data set [1] and in data set [2] was “inactive” each time. For the same molecule, the half-life in data set [4] turned out to be 1 h.
In the case of `CN(Cc1cccs1)C(=O)C1(c2ccc(Cl)cc2)CCCC1`, the inhibition entry in data set [1] and in data set [2] was “inactive” throughout.
As to `Cn1cccc1CNC(=O)CC12CC3CC(CC(C3)C1)C2`, the inhibition entry in data set [1] and in data set [2] was “inactive” in each case.
For `Cn1cccc1CNC(=O)C12CC3CC(CC(C3)C1)C2`, the inhibition result in data set [1] and in data set [2] was “inactive” in each case.
As for `CN(Cc1nccn1C)C(=O)C12CC3CC(CC(C3)C1)C2`, the inhibition result in data set [1] and in data set [2] was “inactive” in each case.
Turning to `CN(Cc1cccn1C)C(=O)C12CC3CC(CC(C3)C1)C2`, the inhibition entry in data set [1] and in data set [2] was “inactive” each time. The half-life in data set [4] worked out at 1 h.
As to `Cc1csc(CN(C)C(=O)C23CC4CC(CC(C4)C2)C3)n1`, the inhibition entry in data set [1] and in data set [2] was “inactive” each time.
As to `CN(Cc1ccco1)C(=O)C12CC3CC(CC(C3)C1)C2`, the inhibition entry in data set [1] and in data set [2] was “inactive” each time.
In the case of `CN(Cc1cccs1)C(=O)C1(c2ccc(Cl)cc2)CCC1`, the inhibition entry in data set [1] and in data set [2] was “inactive” each time.
Take `Cc1cccc(CN(C)C(=O)C23CC4CC(CC(C4)C2)C3)n1`: the inhibition result in data set [1] and in data set [2] was “inactive” throughout.
`CN(Cc1cccnc1)C(=O)CC12CC3CC(CC(C3)C1)C2`: the inhibition result in data set [1] and in data set [2] was “inactive” each time.
On to `O=C(NCCc1cccs1)C12CC3CC(CC(C3)C1)C2`, for which the inhibition entry in data set [1] and in data set [2] was “inactive” each time.
On to `CN(Cc1cccs1)C(=O)C1(c2ccc(Cl)cc2)CC1`, for which the inhibition entry in data set [1] and in data set [2] was “inactive” throughout.
As for `CN(Cc1cccs1)C(=O)C12CC3CC(CC1C3)C2`, the inhibition entry in data set [1] and in data set [2] was “inactive” in each case.
For the molecule `CN(Cc1ccsc1)C(=O)C12CC3CC(CC(C3)C1)C2`, the inhibition result in data set [1] and in data set [2] was “inactive” each time.
In the case of `CN(Cc1cccn1C)C(=O)CC12CC3CC(CC(C3)C1)C2`, the inhibition entry in data set [1] and in data set [2] was “inactive” each time.
On to `O=C(NCc1cccs1)C12CC3CC(CC(C3)C1)C2`, for which the inhibition result in data set [1] and in data set [2] was “inactive” in each case.
In the case of `O=C(NCc1ccccn1)C12CC3CC(CC(C3)C1)C2`, the inhibition result in data set [1] and in data set [2] was “inactive” each time.
Regarding `CN(Cc1ccc(Cl)s1)C(=O)C12CC3CC(CC(C3)C1)C2`, the inhibition result in data set [1] and in data set [2] was “inactive” in each case.
Turning to `CN(Cc1cccc(Cl)c1)C(=O)C12CC3CC(CC(C3)C1)C2`, the inhibition entry in data set [1] and in data set [2] was “inactive” each time.
For the molecule `CN(Cc1cccs1)C(=O)C1(C)CCCCC1`, the inhibition entry in data set [1] and in data set [2] was “inactive” throughout.
For `O=C(NCc1ccco1)C12CC3CC(CC(C3)C1)C2`, the inhibition result in data set [1] and in data set [2] was “inactive” each time.
For `Cc1ccc(CN(C)C(=O)C23CC4CC(CC(C4)C2)C3)s1`, the inhibition result in data set [1] and in data set [2] was “inactive” in each case.
As for `CN(Cc1ccsc1)C(=O)CC12CC3CC(CC(C3)C1)C2`, the inhibition result in data set [1] and in data set [2] was “inactive” throughout.
As to `O=C(NCc1cccnc1)C12CC3CC(CC(C3)C1)C2`, the inhibition result in data set [1] and in data set [2] was “inactive” in each case.
For `Cc1ccsc1CN(C)C(=O)C12CC3CC(CC(C3)C1)C2`, the inhibition entry in data set [1] and in data set [2] was “inactive” each time.
For `CN(Cc1ccnn1C)C(=O)C12CC3CC(CC(C3)C1)C2`, the inhibition entry in data set [1] and in data set [2] was “inactive” in each case.
With `O=C(CC12CC3CC(CC(C3)C1)C2)NCc1cccs1`, the inhibition result in data set [1] and in data set [2] was “inactive” throughout.
On to `CN(CCc1cccs1)C(=O)C12CC3CC(CC(C3)C1)C2`, for which the inhibition result in data set [1] and in data set [2] was “inactive” each time.
